According to ChEMBL document CHEMBL1240503, “Design, synthesis and biological evaluation of new (E)- and (Z)-1,2,3-triaryl-2-propen-1-ones as selective COX-2 inhibitors” (Eur J Med Chem, 2010):

Biological target: T1, Prostaglandin G/H synthase 1 (Ovis aries, UniProt P05979)
T1 sequence (P05979 whole entry): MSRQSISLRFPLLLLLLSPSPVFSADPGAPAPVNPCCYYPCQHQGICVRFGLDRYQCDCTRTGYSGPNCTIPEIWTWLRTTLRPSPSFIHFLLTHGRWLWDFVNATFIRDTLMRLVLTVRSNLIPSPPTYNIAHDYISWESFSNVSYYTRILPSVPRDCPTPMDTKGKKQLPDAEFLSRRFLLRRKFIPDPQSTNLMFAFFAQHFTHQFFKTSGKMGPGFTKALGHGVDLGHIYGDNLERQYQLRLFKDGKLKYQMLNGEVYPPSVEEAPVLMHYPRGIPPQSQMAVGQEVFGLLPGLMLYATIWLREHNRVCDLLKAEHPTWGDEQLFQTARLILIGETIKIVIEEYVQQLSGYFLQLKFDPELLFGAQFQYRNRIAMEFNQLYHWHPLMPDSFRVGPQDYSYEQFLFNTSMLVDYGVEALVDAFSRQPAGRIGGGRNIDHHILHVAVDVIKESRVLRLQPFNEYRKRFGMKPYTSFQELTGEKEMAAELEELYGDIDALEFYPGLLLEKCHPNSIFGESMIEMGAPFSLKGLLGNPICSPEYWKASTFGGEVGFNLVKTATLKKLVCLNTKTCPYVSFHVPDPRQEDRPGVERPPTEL
Test: Inhibition of ovine COX1 by chemiluminescence assay
Method in brief: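 Enzyme activity read as arachidonate-induced luminescence, taken as a real-time index of COX catalytic turnover; inhibition measured as loss of this luminescence signal.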

Row | SMILES | IC50
1 | CS(=O)(=O)c1ccc(C(=O)/C(=C/c2ccc(F)cc2)c2ccccc2)cc1 | 12.6 µM
2 | CS(=O)(=O)c1ccc(C(=O)/C(=C\c2ccc(F)cc2)c2ccccc2)cc1 | 30.9 µM
3 | Cc1ccc(/C=C(/C(=O)c2ccc(S(C)(=O)=O)cc2)c2ccccc2)cc1 | 10.4 µM
4 | Cc1ccc(/C=C(\C(=O)c2ccc(S(C)(=O)=O)cc2)c2ccccc2)cc1 | 12.2 µM
5 | COc1ccc(/C=C(/C(=O)c2ccc(S(C)(=O)=O)cc2)c2ccccc2)cc1 | 10.7 µM
6 | COc1ccc(/C=C(\C(=O)c2ccc(S(C)(=O)=O)cc2)c2ccccc2)cc1 | 18.4 µM
7 | CS(=O)(=O)c1ccc(C(=O)/C(=C/c2cccs2)c2ccccc2)cc1 | 13.1 µM

Next, values leading:

Row | IC50 | SMILES
8 | 13.3 µM | CS(=O)(=O)c1ccc(C(=O)/C(=C/c2ccccc2)c2ccccc2)cc1
9 | 14.3 µM | CS(=O)(=O)c1ccc(C(=O)/C(=C\c2ccccc2)c2ccccc2)cc1
10 | 14.4 µM | CS(=O)(=O)c1ccc(C(=O)/C(=C/c2ccc(O)cc2)c2ccccc2)cc1
11 | 12.4 µM | CS(=O)(=O)c1ccc(C(=O)C(=Cc2ccncc2)c2ccccc2)cc1 (mixture of isomers)
